Hits are enriched below; roughly 3.9% of the tested compounds scored in any of these assays.
CHRM1 agonist: human M1 muscarinic receptor agonism. AID 588814. 0.33% of 360,000 active. CHO-K1 hM1, Fluo-8 calcium fluorescence, agonist mode; 0% DMSO, 100% acetylcholine EC100. P11229. activation, % at 3 µM;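 active = activation above the run's mean compound activation plus 3 SD, cut at about 16% in these data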;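 note: peak over basal fluorescence ratio within a 140 s kinetic read after compound addition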
CHRM1 PAM: human CHRM1 positive allosteric modulation; P11229; CHO-K1 hM1, Fluo-8 calcium fluorescence, ACh EC20; 0% = ACh EC20, 100% = maximal ACh; 0.088% of 360,000 active; activation, % at 3 µM; in the data active = activation above about 19%, passing the limit was not always enough
M1 antag: antagonists of human M1 muscarinic receptor; CHO-K1 hM1, Fluo-8 calcium fluorescence, ACh EC80 antagonist; AID 588852; 1.3% of 360,000 active; inhibition, % at 3 µM;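 active = percent inhibition above its own plate's cutoff, namely the mean of that plate's compound wells plus 3 SD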;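 note: peak over basal fluorescence ratio during 140 s after agonist addition; 0% = ACh EC80 plus DMSO and 100% = DMSO alone without agonist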
TAAR1 ag: human TAAR1 agonism; CHO RD-HGA16 TAAR1, Fluo-8 calcium fluorescence; vehicle wells 0%, saturating PEA agonist 100%; activation, % at 3 µM; 0.99% of 360,000 active;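 active = activation above the mean activation of all test compounds in the run plus 3 SD, cut at about 38% in these data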
Target sequence (Q96RJ0 whole entry, looked up): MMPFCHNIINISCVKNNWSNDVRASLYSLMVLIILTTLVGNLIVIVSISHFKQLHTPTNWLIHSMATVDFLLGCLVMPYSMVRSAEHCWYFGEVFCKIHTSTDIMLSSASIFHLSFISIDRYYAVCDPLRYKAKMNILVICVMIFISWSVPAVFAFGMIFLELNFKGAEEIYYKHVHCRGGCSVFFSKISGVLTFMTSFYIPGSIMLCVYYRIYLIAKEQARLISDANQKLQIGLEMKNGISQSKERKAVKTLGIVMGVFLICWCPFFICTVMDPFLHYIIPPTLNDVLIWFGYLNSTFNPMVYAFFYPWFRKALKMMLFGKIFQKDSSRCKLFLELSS
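Assay system: CHO-derived RD-HGA16 cells with stable Gα16 and human TAAR1; timing: 17-24 h seeding, 75 min 37 °C dye, 30 min RT; read-out: % activation from peak over basal fluorescence ratio, DMSO-to-PEA scaled; measured by: kinetic Fluo-8 calcium fluorescence; benchmarks: low control DMSO, high control PEA (EC100); doses: 3 µM single concentration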
TAAR1 antagonist: human TAAR1 antagonism; 1.5% of 360,000 active; AID 624466; inhibition, % at 3 µM; Q96RJ0; CHO RD-HGA16 TAAR1, Fluo-8 calcium fluorescence, antagonist;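 active = inhibition above a per-plate cutoff, the mean inhibition of test compounds on that plate plus 3 SD, cut at about 49% in these data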;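 note: 0% = DMSO plus EC80 beta-PEA response and 100% = DMSO alone without agonist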
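Assay system: RD-HGA16 CHO cells with stable hTAAR1 and Gα16 / Reagent: EC80 β-phenethylamine stimulus / Doses: 3 µM, single point / Timing: dye loading 75 min at 37 °C, then 30 min room temperature / Measured by: Fluo-8 intracellular calcium dye fluorescence, real-time kinetic reads / Controls: vehicle wells and EC80 agonist wells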
HTR2A ag: mouse HTR2A agonism via beta-arrestin recruitment | CHO-K1 mHTR2A beta-arrestin complementation, luminescence; percent of 30 µM serotonin response | P35363 | 0.66% of 360,000 active | activation, % at 7.6 µM;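 active = activation above a run cutoff, the mean activation of all tested compounds plus 3 SD, cut at about 14% in these data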;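 note: 0% = plate median of compound wells and 100% = 30 µM serotonin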
Target sequence (P35363 whole entry, looked up): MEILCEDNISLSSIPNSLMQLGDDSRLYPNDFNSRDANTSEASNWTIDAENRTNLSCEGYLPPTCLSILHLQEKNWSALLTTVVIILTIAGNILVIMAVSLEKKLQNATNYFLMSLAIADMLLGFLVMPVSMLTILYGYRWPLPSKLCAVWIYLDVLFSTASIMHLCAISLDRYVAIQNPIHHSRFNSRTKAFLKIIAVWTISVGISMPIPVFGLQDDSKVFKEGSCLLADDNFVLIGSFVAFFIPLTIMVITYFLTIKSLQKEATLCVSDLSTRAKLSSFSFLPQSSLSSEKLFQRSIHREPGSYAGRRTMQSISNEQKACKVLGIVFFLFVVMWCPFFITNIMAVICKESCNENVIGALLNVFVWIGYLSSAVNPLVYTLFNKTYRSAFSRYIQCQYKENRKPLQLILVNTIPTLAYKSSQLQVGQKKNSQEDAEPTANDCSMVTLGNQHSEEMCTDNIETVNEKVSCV
TAAR1 ag confirm: confirmation of human TAAR1 agonists; shares compounds with TAAR1 ag; CHO RD-HGA16 TAAR1, Fluo-8 calcium fluorescence; scaled: DMSO 0%, maximal phenethylamine 100%; activation, % at 3 µM; 82% of 2,400 active;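 active = activation above a cutoff set at the run's mean compound activation plus 3 SD, cut at about 39% in these data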
Ga16 ag counter: counter-screen for TAAR1 agonists: nonselective agonists in parental cells; 50% of 2,400 active; activation, % at 3 µM; shares compounds with TAAR1 ag; AID 651787; CHO-Ga16 parental, Fluo-8 calcium fluorescence; normalized to maximal ATP response, DMSO zero;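 active = activation above the run cutoff, the mean activation over all tested wells plus 3 SD, cut at about 12% in these data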;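 note: 0% = DMSO wells and 100% = maximal ATP response on the peak over basal ratio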
TAAR1 desens: human TAAR1 agonist that also desensitizes the receptor | shares compounds with TAAR1 ag | CHO RD-HGA16 hTAAR1, Fluo-8 calcium, beta-PEA response inhibition | inhibition, % at 3 µM | 46% of 2,400 active;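 active = inhibition above the run cutoff, the mean inhibition of all test compounds plus 3 SD, cut at about 49% in these data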;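 note: beta-PEA stimulus applied at its EC80; loss of beta-PEA calcium signal after compound pretreatment read as receptor desensitization; 0% = DMSO with beta-PEA at EC80 and 100% = DMSO alone without agonist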
Ga16 nonsel ant: nonselective Ga16 antagonism, counter-screen | 39% of 2,400 active | inhibition, % at 3 µM | CHO-Ga16 ATP-induced calcium, Fluo-8 fluorescence | shares compounds with TAAR1 ag | AID 651952;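 active = inhibition above the plate's mean compound inhibition plus 3 SD, computed per plate, cut at about 22% in these data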;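 note: 0% = EC80 ATP with DMSO and 100% = DMSO wells without ATP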
* marks the source's active call; other numbers are inactive results; . = no result given.

SMILES | CHRM1 agonist | CHRM1 PAM | M1 antag | TAAR1 ag | TAAR1 antagonist | HTR2A ag | TAAR1 ag confirm | Ga16 ag counter | TAAR1 desens | Ga16 nonsel ant
O=C(CCc1ccccc1)N/N=C/c1cc(Br)ccc1O | -1 | 4 | -7 | 5 | 15 | -3 | . | . | . | .
O=C(O)C1C2C=CC(O2)C1C(=O)NC1CCCc2ccccc21 (configuration not stated) | -2 | 11 | -9 | 55* | -16 | 4 | 49* | 2 | 6 | 9
N#C/C(=C\c1ccc(O)c(O)c1)C(=O)Nc1cccc2ncccc12 | -2 | 10 | -9 | 0 | 0 | 0 | . | . | . | .
O=C(NCCc1ccc(Cl)cc1)c1ncn[nH]1 | -2 | 0 | -18 | 48* | -13 | -2 | 46* | 3 | 7 | 4
CC(=O)O[C@H]1C[C@@]2(C)[C@@H](C[C@@H](O)[C@H]3[C@@]4(C)CC[C@@H](O)[C@@H](C)[C@@H]4CC[C@@]32C)/C1=C(\CCC=C(C)C)C(=O)O | -6 | -6 | -20 | 0 | -8 | -3 | . | . | . | .
COc1cccc(C(c2sc3ncnn3c2O)N2CCc3ccccc3C2)c1 (configuration not stated) | -8 | -5 | 3 | 73* | -22 | -3 | 82* | 2 | 46 | 11
COc1cc(Cl)c(CN2CCCC(CO)(Cc3cccc(Cl)c3)C2)cc1OC (configuration not stated) | -8 | -7 | -4 | 10 | 4 | -8 | . | . | . | .
CCOC(=O)N1CCN(S(=O)(=O)c2c(C(=O)N3CCCCC3)c(C)n(C)c2C)CC1 | 0 | 9 | -2 | 0 | -9 | -1 | . | . | . | .
C[C@H](NC(=O)c1ncn2c1C(=O)N(C)CC2)C(=O)OC(C)(C)C | -2 | -1 | -3 | 1 | 7 | -4 | . | . | . | .
Cc1ccc(O)c(C(=O)CC(=O)c2ccc(Cl)cc2)c1 | -5 | 10 | -11 | 54* | 20 | 2 | 43* | 23* | 51* | 37*
N#Cc1ccc2[nH]c(CO)c(-c3ccccc3)c2c1 | -2 | 3 | 4 | 8 | 19 | -6 | . | . | . | .
Cc1cc(C)c(C#N)c(SCC(=O)c2cc(C)n(CCc3ccccc3)c2C)n1 | -4 | -3 | 8 | 91* | 52* | 0 | 93* | 2 | 100* | 17
O=C(O)C1NCCc2ccccc21 (configuration not stated) | -6 | -2 | 3 | 72* | 38 | -7 | 67* | 0 | 24 | 2
CC1=Nc2ccccc2/C1=C\c1nc(-c2ccc(C(F)(F)F)cc2)oc1O | 3 | -1 | 2 | 18 | 40 | -1 | . | . | . | .
COc1ccc(S(=O)(=O)N2CCCCC2)cc1NC(=O)c1cccc(S(=O)(=O)N2CC(C)OC(C)C2)c1 (configuration not stated) | -7 | 6 | -8 | 0 | -9 | -5 | . | . | . | .
C#CCOC(=O)CCC(=O)NCCc1ccccc1 | -2 | -6 | 5 | 63* | 77* | -2 | 84* | 4 | 97* | 11
O=c1cc(N/N=C/c2ccccc2)[nH]c(=O)[nH]1 | -2 | 6 | -6 | 58* | 31 | -1 | 84* | 15* | 90* | 7
O=C(Nc1ccc(NC(=O)c2ccc(Cl)cc2Cl)cc1)c1cccs1 | -2 | 8 | -6 | 7 | -5 | 1 | . | . | . | .
COc1ccc(-c2csc(C(C#N)=C(O)CSc3nccn3C)n2)cc1OC | 2 | 8 | -3 | 5 | 25 | 1 | . | . | . | .
Nc1ccc(Nc2nc(-c3cc4ccccc4oc3=O)cs2)cc1 | -3 | 1 | -25 | 2 | 1 | 3 | . | . | . | .
Cc1ccc(C)c(CN2C(=O)CSc3ccc(C(=O)NCCN4CCOCC4)cc32)c1 | -10 | 0 | -5 | 2 | 5 | -2 | . | . | . | .
CCOC(=O)c1ccc(Oc2cn[nH]c2-c2ccc(OCC(=O)NN)cc2O)cc1 | 3 | -4 | 16 | 86* | 35 | 6 | 47* | 17* | 27 | 21
CN(CCNC(=O)c1ccc(CS(=O)(=O)c2ccc(Br)cc2)o1)CCc1ccccc1 | -4 | -5 | 6 | 53* | -19 | 1 | 51* | 2 | 14 | 10
CCCn1c(SCC(=O)N2CCc3ccccc3C2)nc(O)cc1=O | -4 | 0 | 0 | . | . | -8 | . | 0 | . | 1
COc1ccc(CCNC(=O)C(=O)NCc2ccc(Cl)cc2)cc1OC | -11 | -14 | 12 | 6 | 2 | -4 | . | . | . | .
SMILES | CHRM1 agonist | CHRM1 PAM | M1 antag | TAAR1 ag | TAAR1 antagonist | HTR2A ag | TAAR1 ag confirm | Ga16 ag counter | TAAR1 desens | Ga16 nonsel ant
NC(Cc1ccc(Cl)cc1)c1csc(Nc2nccc(C(F)(F)F)n2)n1 (configuration not stated) | 8 | 5 | 6 | 55* | 38 | -1 | 88* | 62* | 74* | 73*
Cc1cc(C)cc(N2C(=O)CC(Sc3ncn[nH]3)C2=O)c1 (configuration not stated) | -7 | 12 | -8 | 7 | -13 | 2 | . | . | . | .
CCCc1c(Cc2cccc(F)c2)ncn1Cc1cccc(-c2ccccc2)c1 | . | . | . | 3 | -1 | -5 | . | . | . | .
COc1ccc(C(=O)NC(=S)NNC(=O)COc2ccccc2)cc1 | -8 | 4 | 0 | 46* | -21 | -2 | 66* | 52* | 20 | 23*
Cn1c2ccccc2c(=O)c2ccc(NCCc3cccs3)cc21 | 1 | 16 | -7 | 49* | 63* | 3 | 55* | 5 | 51* | 32*
Nc1nc(N)c(N=O)c(Nc2ccc(Cl)c(Cl)c2)n1 | . | . | . | 109* | 10 | -2 | 136* | 58* | 71* | 4
Cc1cccc(NC(=O)N2CCCC2C(=O)Nc2ccccc2)c1 (configuration not stated) | -4 | 4 | -9 | 1 | -18 | 1 | . | . | . | .
Cc1cc(NC(=O)C2CCCC2)n(-c2nc3ccccc3[nH]2)n1 | -3 | 0 | 3 | 56* | 5 | 1 | -1 | -1 | 7 | 17
COC(=O)c1c(C)[nH]c(/C=N/Nc2ccccc2)c1C | -3 | 16 | -17 | 1 | -31 | 4 | . | . | . | .
Cn1c(=O)oc2cc(S(=O)(=O)CCC(=O)NCCc3ccccc3)ccc21 | -3 | -2 | 2 | 70* | 16 | -1 | 30 | 0 | 14 | 7
COc1ccc(CCNCCC(c2ccccc2)c2ccccc2)cc1OC | -3 | -24 | 30 | 13 | 0 | -4 | . | . | . | .
COc1ccc(-n2nc3c(N4CCC(C(=O)NCC(C)c5ccccc5)CC4)nnc(C)c3c2C)cc1 (configuration not stated) | -6 | -17 | 17 | 59* | 3 | -5 | 56* | 1 | 26 | -1
O=C1CC2c3cc(Br)ccc3CCN2C(=O)CN1Cc1ccccc1 (configuration not stated) | . | . | . | 5 | -5 | . | . | . | . | .

Source: PubChem BioAssay (The Scripps Research Institute Molecular Screening Center)
